Assay results taken from ChEMBL document CHEMBL3272207, “Structure-activity relationship in cinnamamides. 2. Synthesis and pharmacological evaluation of some (E)- and (Z)-N-alkyl-alpha, beta-dimethylcinnamamides substituted on the phenyl group” (J Med Chem, 1977).
Active and inactive are the calls of the source. The rule behind the calls is not given here.

Key:
[1] = test system: Mus musculus; experiment: Toxicity in po dosed albino Icem-CET (SPF Caw) mouse assessed as clonic type convulsion by Irwin's test; type: organism-based; settings: in vivo
Procedure, shortened: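 Irwin test in fasted (9 h) male Icem-CET (SPF Caw) mice, 17-22 g. Oral gavage of a 0.5% Methocel suspension at screening doses of 25-800 mg/kg. Clonic-type convulsions were scored as the minimum effective dose.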

[2] = test system: Mus musculus; experiment: Behavioral toxicity in po dosed albino Icem-CET (SPF Caw) mouse assessed as reduction in locomotor activity by Irwin's test; type: organism-based; settings: in vivo
[3] = test system: Mus musculus; experiment: Behavioral toxicity in po dosed albino Icem-CET (SPF Caw) mouse assessed as positional passivity by Irwin's test; type: organism-based; settings: in vivo
[4] = test system: Mus musculus; experiment: Behavioral toxicity in po dosed albino Icem-CET (SPF Caw) mouse assessed as tremors by Irwin's test; type: organism-based; settings: in vivo
[5] = Behavioral toxicity in po dosed albino Icem-CET (SPF Caw) mouse measured up to 7 days by Irwin's test; type: organism-based; settings: in vivo
[6] = test system: Mus musculus; experiment: Anticonvulsant activity in albino Icem-CET (SPF Caw) mouse assessed as inhibition of pentylenetetrazole-induced maximal extensor seizures at 100 mg/kg, po administered 30 mins prior challenge; type: functional, organism-based; design: dose 100 mg/kg
Procedure, shortened: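 Single-dose screen at 100 mg/kg by gavage in 0.5% Methocel in fasted male Icem-CET (SPF Caw) mice, 17-22 g. Dosing was 30 min before pentylenetetrazole 130 mg/kg ip, and prevention of maximal extensor seizures was scored.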

[7] = test system: Mus musculus; experiment: Anticonvulsant activity in po dosed albino Icem-CET (SPF Caw) mouse assessed as inhibition of pentylenetetrazole-induced maximal extensor seizures compound administered 30 mins prior challenge; type: functional
Procedure, shortened: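 Pentylenetetrazole antagonism in male Icem-CET (SPF Caw) mice, 17-22 g, fasted 9 h. Compound in 0.5% Methocel was given by gavage (0.2 ml/10 g) at 4-5 doses, 20 mice per dose, 30 min before pentylenetetrazole 130 mg/kg ip. Prevention of maximal extensor seizures was scored. ED50 was calculated by probit analysis, with fiducial limits at p = 0.05.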

[8] = test system: Mus musculus; experiment: Behavioral toxicity in albino Icem-CET (SPF Caw) mouse assessed as positional passivity at 25 to 800 mg/kg, po by Irwin's test; type: organism-based; design: dose 25-800 mg/kg, route oral; settings: in vivo

C=CCNC(=O)/C(C)=C(/C)c1ccc(Cl)cc1
MED [1]: 400 mg/kg
ED50 [2]: 180 mg/kg
ED50 [3]: 280 mg/kg
ED50 [4]: 400 mg/kg
LD50 at 168 h [5]: 600 mg/kg
Activity [6]: inactive

C=CCNC(=O)/C(C)=C(\C)c1ccccc1
ED50 [2]: 130 mg/kg
ED50 [3]: 300 mg/kg
ED50 [4]: 250 mg/kg
LD50 at 168 h [5]: 550 mg/kg

C#CCNC(=O)/C(C)=C(\C)c1ccc(OC)cc1
ED50 [7]: 112 mg/kg
ED50 [2]: 150 mg/kg
ED50 [3]: 400 mg/kg
ED50 [4]: 150 mg/kg
LD50 at 168 h [5]: > 800 mg/kg

C=CCNC(=O)/C(C)=C(/C)c1ccccc1
Activity [8]: Non-toxic
MED [1]: 400 mg/kg
ED50 [2]: 550 mg/kg
ED50 [4]: 400 mg/kg
LD50 at 168 h [5]: 600 mg/kg
Activity [6]: inactive

C=CCNC(=O)/C(C)=C(/C)c1ccc(OC)cc1
Activity [8]: Non-toxic
MED [1]: 400 mg/kg
ED50 [2]: 280 mg/kg
ED50 [4]: 400 mg/kg
LD50 at 168 h [5]: 400 mg/kg
Activity [6]: inactive

C/C(C(=O)NC1CC1)=C(/C)c1ccc(C)cc1
ED50 [2]: 110 mg/kg
ED50 [3]: 300 mg/kg
ED50 [4]: 150 mg/kg
LD50 at 168 h [5]: > 800 mg/kg
Activity [6]: inactive

C#CCNC(=O)/C(C)=C(\C)c1cc(OC)c(OC)c(OC)c1
ED50 [7]: 53.1 mg/kg
ED50 [2]: 160 mg/kg
ED50 [3]: 300 mg/kg
ED50 [4]: 150 mg/kg
LD50 at 168 h [5]: 500 mg/kg

C=CCNC(=O)/C(C)=C(\C)c1cc(OC)c(OC)c(OC)c1
ED50 [2]: 110 mg/kg
ED50 [3]: 280 mg/kg
ED50 [4]: 190 mg/kg
LD50 at 168 h [5]: 600 mg/kg
Activity [6]: inactive

COc1cc(/C(C)=C(\C)C(=O)NC2CC2)cc(OC)c1OC
ED50 [2]: 320 mg/kg
ED50 [3]: > 800 mg/kg
ED50 [4]: > 800 mg/kg
LD50 at 168 h [5]: > 800 mg/kg
Activity [6]: inactive

COc1ccc(/C(C)=C(\C)C(=O)NC2CC2)cc1
ED50 [2]: 250 mg/kg
ED50 [3]: 300 mg/kg
ED50 [4]: 250 mg/kg
LD50 at 168 h [5]: > 800 mg/kg
Activity [6]: inactive

C=CCNC(=O)/C(C)=C(\C)c1ccc(Br)cc1
ED50 [7]: 33.7 mg/kg
ED50 [2]: 120 mg/kg
ED50 [3]: 500 mg/kg
ED50 [4]: 500 mg/kg
LD50 at 168 h [5]: 600 mg/kg

C#CCNC(=O)/C(C)=C(\C)c1ccc(Br)cc1
ED50 [7]: 18.4 mg/kg
ED50 [2]: 180 mg/kg
ED50 [3]: 500 mg/kg
ED50 [4]: 150 mg/kg
LD50 at 168 h [5]: 300 mg/kg

C#CCNC(=O)/C(C)=C(\C)c1ccc(C)cc1
ED50 [7]: 86.4 mg/kg
ED50 [2]: 120 mg/kg
ED50 [3]: 200 mg/kg
ED50 [4]: 150 mg/kg
LD50 at 168 h [5]: > 800 mg/kg

C/C(C(=O)NC1CC1)=C(/C)c1ccc(Cl)cc1
ED50 [2]: 350 mg/kg
ED50 [3]: > 800 mg/kg
ED50 [4]: 150 mg/kg
LD50 at 168 h [5]: 300 mg/kg

C#CCNC(=O)/C(C)=C(\C)c1ccccc1
ED50 [7]: 45.3 mg/kg
ED50 [2]: 150 mg/kg
ED50 [3]: 400 mg/kg
ED50 [4]: 150 mg/kg
LD50 at 168 h [5]: 300 mg/kg

C=CCNC(=O)/C(C)=C(\C)c1ccc(Cl)cc1
ED50 [2]: 70 mg/kg
ED50 [3]: 90 mg/kg
ED50 [4]: 70 mg/kg
LD50 at 168 h [5]: 300 mg/kg

C/C(C(=O)NC1CC1)=C(/C)c1ccccc1
ED50 [2]: 100 mg/kg
ED50 [3]: 250 mg/kg
ED50 [4]: 150 mg/kg
LD50 at 168 h [5]: 500 mg/kg

C=CCNC(=O)/C(C)=C(\C)c1ccc(C)cc1
ED50 [7]: 78 mg/kg
ED50 [2]: 100 mg/kg
ED50 [3]: 170 mg/kg
ED50 [4]: 150 mg/kg
LD50 at 168 h [5]: 600 mg/kg

C=CCNC(=O)/C(C)=C(\C)c1ccc(OC)cc1
ED50 [2]: 200 mg/kg
ED50 [3]: 300 mg/kg
ED50 [4]: 300 mg/kg
LD50 at 168 h [5]: > 800 mg/kg
Activity [6]: inactive
